# Measured values as given in ChEMBL document CHEMBL1143122, “Novel analogs of D-e-MAPP and B13. Part 1: synthesis and evaluation as potential anticancer agents” (Bioorg Med Chem, 2008).
# Experiments:
# U-251 = assay: Antiproliferative activity against human U251 cells after 48 hrs; type: functional; settings: U-251, 48 h
# Outline: (§1)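 NCI 60-cell-line screen. Lines grown in RPMI 1640 with 5% fetal bovine serum and 2 mM L-glutamine, plated at 5,000–40,000 cells/well according to doubling time, left 24 h at 37 °C in 5% CO2. Drug stocks in DMSO at 400-fold the top final concentration. Five 10-fold dilutions, 10−4 to 10−8 M, incubated 48 h. Growth read spectrophotometrically as net protein; GI50 taken as 50% reduction.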
# M14 = assay: Antiproliferative activity against human M14 cells after 48 hrs; type: functional; settings: M14, 48 h
# Outline: (§2)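 NCI 60-cell screen. Cells were grown in RPMI 1640 with 5% FBS and 2 mM L-glutamine, then plated at 5,000–40,000 cells/well according to doubling time and preincubated for 24 h at 37 °C in 5% CO2. Compounds were dissolved in DMSO at 400× the top final concentration and tested at five 10-fold dilutions from 10−4 to 10−8 M for 48 h. Growth was read spectrophotometrically; GI50 is 50% net protein reduction.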
# SK-MEL-28 = assay: Antiproliferative activity against human SKMEL28 cells after 48 hrs; type: functional; settings: SK-MEL-28, 48 h; outline: as §2
# UACC-257 = assay: Antiproliferative activity against human UACC257 cells after 48 hrs; type: functional; settings: UACC-257, 48 h; outline: as §1
# OVCAR-3 = assay: Antiproliferative activity against human OVCAR-3 cells after 48 hrs; type: functional; settings: OVCAR-3, 48 h; outline: as §2
# OVCAR-4 = assay: Antiproliferative activity against human OVCAR4 cells after 48 hrs; type: functional; settings: OVCAR-4, 48 h; outline: as §2
# OVCAR-5 = assay: Antiproliferative activity against human OVCAR5 cells after 48 hrs; type: functional; settings: OVCAR-5, 48 h; outline: as §2
# SK-OV-3 = assay: Antiproliferative activity against human SKOV3 cells after 48 hrs; type: functional; settings: SK-OV-3, 48 h; outline: as §2
# CAKI-1 = assay: Antiproliferative activity against human CAKI1 cells after 48 hrs; type: functional; settings: CAKI-1, 48 h; outline: as §2
# RXF 393 = assay: Antiproliferative activity against human RXF393 cells after 48 hrs; type: functional; settings: RXF 393, 48 h; outline: as §2
# UO-31 = assay: Antiproliferative activity against human UO31 cells after 48 hrs; type: functional; settings: UO-31, 48 h; outline: as §1
# PC-3 = assay: Antiproliferative activity against human PC3 cells after 48 hrs; type: functional; settings: PC-3, 48 h; outline: as §2
# DU-145 = assay: Antiproliferative activity against human DU145 cells after 48 hrs; type: functional; settings: DU-145, 48 h; outline: as §2
# [1] = Antiproliferative activity against human NCI-ADR-RES cells after 48 hrs; type: functional; outline: as §2
# MDA-MB-231 = assay: Antiproliferative activity against human MDA-MB-231 cells after 48 hrs; type: functional; settings: MDA-MB-231, 48 h; outline: as §2
# Hs-578T = assay: Antiproliferative activity against human HS578T cells after 48 hrs; type: functional; outline: as §2
# MDA-MB-435 = assay: Antiproliferative activity against human MDA-MB-435 cells after 48 hrs; type: functional; settings: Homo sapiens, MDA-MB-435, 48 h; outline: as §2
# BT-549 = assay: Antiproliferative activity against human BT549 cells after 48 hrs; type: functional; settings: BT-549, 48 h; outline: as §2
# T47D = assay: Antiproliferative activity against human T47D cells after 48 hrs; type: functional; outline: as §1
# NCI-H226 = assay: Antiproliferative activity against human NCI-H226 cells after 48 hrs; type: functional; settings: NCI-H226, 48 h; outline: as §2
# NCI-H23 = assay: Antiproliferative activity against human NCI-H23 cells after 48 hrs; type: functional; settings: NCI-H23, 48 h; outline: as §2
# NCI-H322M = assay: Antiproliferative activity against human NCI-H322M cells after 48 hrs; type: functional; outline: as §2
# COLO 205 = assay: Antiproliferative activity against human COLO205 cells after 48 hrs; type: functional; settings: COLO 205, 48 h; outline: as §2
# HCT-15 = assay: Antiproliferative activity against human HCT15 cells after 48 hrs; type: functional; settings: Homo sapiens, HCT-15, 48 h; outline: as §2
# HT-29 = assay: Antiproliferative activity against human HT29 cells after 48 hrs; type: functional; settings: HT-29, 48 h; outline: as §2
# SF-268 = assay: Antiproliferative activity against human SF268 cells after 48 hrs; type: functional; settings: SF-268, 48 h; outline: as §2
# SF-539 = assay: Antiproliferative activity against human SF539 cells after 48 hrs; type: functional; settings: SF-539, 48 h; outline: as §2
# SNB-19 = assay: Antiproliferative activity against human SNB19 cells after 48 hrs; type: functional; settings: SNB-19, 48 h; outline: as §2
# MCF7 = assay: Antiproliferative activity against human MCF7 cells after 48 hrs; type: functional, cell-based; settings: MCF7, 48 h
# MOLT-4 = assay: Antiproliferative activity against human MOLT4 cells after 48 hrs; type: functional; settings: MOLT-4, 48 h; outline: as §2
# RPMI-8226 = assay: Antiproliferative activity against human RPMI8226 cells after 48 hrs; type: functional; settings: RPMI-8226, 48 h; outline: as §2
# A549 = assay: Antiproliferative activity against human A549 cells after 48 hrs; type: functional; settings: A549, 48 h; outline: as §2
# [2] = read-out: Log LC50 (the source's name) (converted)
smiles,measurement,setting,value
CCCCCCCCCCCCCCN[C@H](C)[C@@H](O)c1ccccc1.Cl,GI50,U-251,1.86 µM
same,CC50,U-251; [2],5.89 µM
same,TGI,U-251; read-out: Log TGI (converted),3.31 µM
same,GI50,M14,1.86 µM
same,LC50,M14,6.17 µM
same,TGI,M14; read-out: Log TGI (converted),3.39 µM
same,GI50,SK-MEL-28,1.86 µM
same,LC50,SK-MEL-28,5.75 µM
same,TGI,SK-MEL-28; read-out: Log TGI (converted),3.24 µM
same,GI50,UACC-257,1.66 µM
same,CC50,UACC-257; [2],6.46 µM
same,TGI,UACC-257; read-out: Log TGI (converted),3.31 µM
same,GI50,OVCAR-3,1.74 µM
same,LC50,OVCAR-3,6.03 µM
same,TGI,OVCAR-3; read-out: Log TGI (converted),3.24 µM
same,GI50,OVCAR-4,2.14 µM
same,LC50,OVCAR-4,6.76 µM
same,TGI,OVCAR-4; read-out: Log TGI (converted),3.8 µM
same,GI50,OVCAR-5,2 µM
same,CC50,OVCAR-5; [2],6.17 µM
same,TGI,OVCAR-5; read-out: Log TGI (converted),3.47 µM
same,GI50,SK-OV-3,2.34 µM
same,CC50,SK-OV-3; [2],9.77 µM
same,TGI,SK-OV-3; read-out: Log TGI (converted),4.79 µM
same,GI50,CAKI-1,1.95 µM
same,CC50,CAKI-1; [2],5.75 µM
same,TGI,CAKI-1; read-out: Log TGI (converted),3.39 µM
same,GI50,RXF 393,1.38 µM
same,CC50,RXF 393; [2],5.5 µM
same,TGI,RXF 393; read-out: Log TGI (converted),2.75 µM
same,GI50,UO-31,1.74 µM
same,LC50,UO-31,5.89 µM
same,TGI,UO-31; read-out: Log TGI (converted),3.24 µM
same,GI50,PC-3,1.86 µM
same,LC50,PC-3,5.89 µM
same,TGI,PC-3; read-out: Log TGI (converted),3.31 µM
same,GI50,DU-145,1.48 µM
same,CC50,DU-145; [2],5.25 µM
same,TGI,DU-145; read-out: Log TGI (converted),2.82 µM
same,GI50,[1],1.82 µM
same,TGI,[1]; read-out: Log TGI (converted),3.55 µM
same,GI50,MDA-MB-231,1.74 µM
same,LC50 (50% lethal concentration),MDA-MB-231,6.46 µM
same,TGI,MDA-MB-231; read-out: Log TGI (converted),3.39 µM
same,GI50,Hs-578T,2.51 µM
same,LC50,Hs-578T,46.8 µM
same,TGI,Hs-578T; read-out: Log TGI (converted),5.5 µM
same,GI50,MDA-MB-435,1.78 µM
same,LC50,MDA-MB-435,5.62 µM
same,TGI,MDA-MB-435; read-out: Log TGI (converted),3.16 µM
same,GI50,BT-549,1.12 µM
same,LC50,BT-549,5.01 µM
same,TGI,BT-549; read-out: Log TGI (converted),2.4 µM
same,GI50,T47D,2.29 µM
same,CC50,T47D; [2],7.76 µM
same,TGI,T47D; read-out: Log TGI (converted),4.17 µM
same,GI50,NCI-H226,1.86 µM
same,CC50,NCI-H226; [2],7.08 µM
same,TGI,NCI-H226; read-out: Log TGI (converted),3.63 µM
same,GI50,NCI-H23,2.14 µM
same,CC50,NCI-H23; [2],7.94 µM
same,TGI,NCI-H23; read-out: Log TGI (converted),4.07 µM
same,GI50,NCI-H322M,1.91 µM
same,CC50,NCI-H322M; [2],5.89 µM
same,TGI,NCI-H322M; read-out: Log TGI (converted),3.31 µM
same,GI50,COLO 205,1.91 µM
same,CC50,COLO 205; [2],6.17 µM
same,TGI,COLO 205; read-out: Log TGI (converted),3.39 µM
same,GI50,HCT-15,1.82 µM
same,LC50,HCT-15,5.89 µM
same,TGI,HCT-15; read-out: Log TGI (converted),3.24 µM
same,GI50,HT-29,1.78 µM
same,LC50,HT-29,5.75 µM
same,TGI,HT-29; read-out: Log TGI (converted),3.24 µM
same,GI50,SF-268,1.78 µM
same,LC50,SF-268,6.76 µM
same,TGI,SF-268; read-out: Log TGI (converted),3.47 µM
same,GI50,SF-539,1.35 µM
same,LC50,SF-539,5.5 µM
same,TGI,SF-539; read-out: Log TGI (converted),2.69 µM
same,GI50,SNB-19,1.74 µM
same,TGI,SNB-19; read-out: Log TGI (converted),3.09 µM
same,IC50,MCF7,3.5 µM
same,GI50,MOLT-4,0.871 µM
same,LC50,MOLT-4,4.9 µM
same,TGI,MOLT-4; read-out: Log TGI (converted),2.19 µM
same,GI50,RPMI-8226,3.39 µM
same,CC50,RPMI-8226; [2],7.24 µM
same,TGI,RPMI-8226; read-out: Log TGI (converted),3.63 µM
same,GI50,A549,1.74 µM
same,CC50,A549; [2],6.31 µM
same,TGI,A549; read-out: Log TGI (converted),3.31 µM
